This is an account of results in ChEMBL document CHEMBL1132488, “On the bioactive conformation of NAN-190 (1) and MP3022 (2), 5-HT(1A) receptor antagonists” (J Med Chem, 1999).

Experiment [1] is filed under the species Rattus norvegicus. Description: Effective dose required to induce LLR(lower lip retraction). The class given is functional. In short, it runs like this: (§1)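 Male Wistar rats, groups of 6, given compound alone ip as 1% Tween 80 suspension. Lower incisor visibility scored 0/0.5/1 at 15, 30 and 45 min after dosing, summed (max 3 per rat). Mean ± SEM versus vehicle, Newman–Keuls test; ED50 with range.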

The species entered for experiment [2] is Rattus norvegicus. In words: Induction of behavioral syndrome(FT: forepaw treading) by the compound in reserpine pretreated rats at a dose of 16; FT mean score. The class given is functional. The method, boiled down: (§2)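 Male Wistar rats (260–300 g) were given reserpine 1 mg/kg sc in saline 18 h before testing. Test compound was then given alone ip as a 1% Tween 80 suspension (2 mL/kg). FBP and FT were each scored 0–3 and summed (maximum 15). n=6 per group; mean ± SEM; Newman–Keuls test.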

The target in experiment [3] is T1, 5-hydroxytryptamine receptor 1A (Rattus norvegicus, UniProt P19327).
T1 sequence (P19327 whole entry): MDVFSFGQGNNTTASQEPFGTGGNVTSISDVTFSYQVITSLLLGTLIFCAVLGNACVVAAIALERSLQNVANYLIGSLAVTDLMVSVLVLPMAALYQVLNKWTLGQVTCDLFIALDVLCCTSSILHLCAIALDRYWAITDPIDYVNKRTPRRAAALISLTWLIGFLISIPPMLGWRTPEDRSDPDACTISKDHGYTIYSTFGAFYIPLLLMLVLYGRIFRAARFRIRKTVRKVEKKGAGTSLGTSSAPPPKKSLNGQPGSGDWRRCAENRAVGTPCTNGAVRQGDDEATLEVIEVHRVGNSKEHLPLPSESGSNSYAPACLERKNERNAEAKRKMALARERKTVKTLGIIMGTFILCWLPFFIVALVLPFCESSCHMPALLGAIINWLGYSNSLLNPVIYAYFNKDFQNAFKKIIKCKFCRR
In words: Ability to displace [3H]8-OH-DPAT from 5-hydroxytryptamine 1A receptor. In short, it runs like this: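 Rat hippocampal membranes, [3H]8-OH-DPAT radioligand. Ki from at least three competition experiments, each with 10–14 drug concentrations run in triplicate. Ki calculated with the Cheng–Prusoff equation.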

The species named for experiment [4] is Rattus norvegicus. Description: Induction of behavioral syndrome(FBP: flat body posture) by the compound in reserpine pretreated rats at a dose of 4; FBP mean score. The class given is functional. The method, boiled down: as §2
The species entered for experiment [5] is Rattus norvegicus. In words: Dose Inducing behavioral syndrome(FBP: flat body posture) by the compound in reserpine pretreated rats. The class given is functional. The method, boiled down: (§3)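 Male Wistar rats (260–300 g), groups of 6, given reserpine 1 mg/kg sc 18 h before test. Compounds given ip as 1% Tween 80 suspension. FBP and FT rated 0–3 in 45-s sessions every 3 min, starting 3 min after dosing. Score summed over 5 periods (max 15 per symptom). Mean ± SEM; Newman–Keuls test.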

Experiment [6] deals with Rattus norvegicus. Description: Induction of LLR(lower lip retraction) by the compound in rats at a dose of 8 mg/kg; LLR score. The class given is functional. The method, boiled down: as §1
The species entered for experiment [7] is Rattus norvegicus. Description: Induction of behavioral syndrome(FBP: flat body posture) by the compound in reserpine pretreated rats at a dose of 8. The class given is functional. The method, boiled down: as §2
Experiment [8] is filed under the species Rattus norvegicus. Description: Induction of behavioral syndrome(FT: forepaw treading) by the compound in reserpine pretreated rats at a dose of 4; FT mean score. The class given is functional. In short, it runs like this:
as §2

The species named for experiment [9] is Rattus norvegicus. Description: Effect on 8-OH-DAPT- induced behavioral syndrome(FBP: flat body posture) by the compound in reserpine pretreated rats at a dose of 16; FBP mean score. The class given is functional. In short, it runs like this:
(§4)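 Reserpinized male Wistar rats (reserpine 1 mg/kg sc, 18 h before), groups of 6. Compound given ip in 1% Tween 80 60 min before 8-OH-DPAT 5 mg/kg sc. FBP/FT rated 0–3 at 3, 6, 9, 12 and 15 min after agonist, summed (max 15). Mean ± SEM; Newman–Keuls test; ED50 with range.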

Experiment [10] is filed under the species Rattus norvegicus. Description: Dose Inducing behavioral syndrome(FT: forepaw treading) by the compound in reserpine pretreated rats. The class given is functional. The method, boiled down:
as §3

The species entered for experiment [11] is Rattus norvegicus. Description: Induction of behavioral syndrome(FBP: flat body posture) by the compound in reserpine pretreated rats at a dose of 16; FBP mean score. The class given is functional. In short, it runs like this: as §3
Experiment [12] is filed under the species Rattus norvegicus. Description: Induction of behavioral syndrome(FT: forepaw treading) by the compound in reserpine pretreated rats at a dose of 8; FT mean score. The class given is functional. In short, it runs like this:
as §2

The test system of experiment [13] is Rattus norvegicus. In words: Induction of LLR(lower lip retraction) by the compound in rats at a dose of 16 mg/kg; LLR score. The class given is functional. In short, it runs like this:
as §1

The species entered for experiment [14] is Rattus norvegicus. Description: Effect on 8-OH-DAPT- induced behavioral syndrome(FBP: flat body posture) by the compound in reserpine pretreated rats at a dose of 4; FBP mean score. The class given is functional. The method, boiled down:
as §4

For experiment [15], the species on record is Rattus norvegicus. Description: Effect on 8-OH-DAPT- induced behavioral syndrome(FBP: flat body posture) by the compound in reserpine pretreated rats at a dose of 8; FBP mean score. The class given is functional. In short, it runs like this: as §4
In experiment [16] the test system is Rattus norvegicus. Description: Induction of LLR(lower lip retraction) by the compound in rats at a dose of 4 mg/kg; LLR score. The class given is functional. In short, it runs like this:
as §1

For experiment [17], the species on record is Rattus norvegicus. In words: Effect on 8-OH-DAPT- induced behavioral syndrome(FT: forepaw treading) by the compound in reserpine pretreated rats at a dose of 16. The class given is functional. In short, it runs like this:
as §4

Experiment [18] is filed under the species Rattus norvegicus. Description: Effect on 8-OH-DAPT- induced behavioral syndrome(FT: forepaw treading) by the compound in reserpine pretreated rats at a dose of 8; FT mean score. The class given is functional. The method, boiled down: as §4
For experiment [19], the species on record is Rattus norvegicus. In words: Effect on 8-OH-DAPT- induced behavioral syndrome(FT: forepaw treading) by the compound in reserpine pretreated rats at a dose of 4; FT mean score. The class given is functional. In short, it runs like this: as §4

Structures are written as SMILES.

Broadly, the ED50 is the dose that gives a 50% effect, or the effect in half of the subjects. One may read the Ki as a measure of affinity in units of concentration, obtained from inhibition or displacement. For `COc1ccccc1N1CCN(C2CCCC(n3nnc4ccccc43)C2)CC1` (centres undefined), the ED50 was 8 mg/kg in [1], 11 mg/kg in experiment [5] and 7 mg/kg in experiment [10]. Also, the FT mean score is on record as 0.1 in experiment [2]; 0.1 in [8]; 0.3 in [12]; 0.8 in experiment [17]; 3.5 in experiment [18]; 9.6 in [19]. Further, the affinity in experiment [3] corresponds to a Ki of 47 nM. For the same compound, the FBP mean score is given as 0.6 in experiment [4]; 0.5 in experiment [7]; 6.2 in experiment [9]; 1 in experiment [11]; 12.5 in experiment [14]; 7 in experiment [15]. In addition, the LLR score in experiment [6] is 1.3; in [13] it was 1.6; in experiment [16] it was 0.9.
